Test results reported in ChEMBL document CHEMBL1126843, “Non-amine based analogues of lavendustin A as protein-tyrosine kinase inhibitors” (J Med Chem, 1993).

Assays:
[1] = biological target: Tyrosine-protein kinase Lck (Homo sapiens, UniProt P06239); experiment: Inhibition of p56lck autophosphorylation; assay type: functional
[2] = (§1) Inhibition of c-erb B-2/HER2/neu receptor; assay type: functional
Method in brief: (§2)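 HER2/neu immunoprecipitated from SK-BR-3 breast cancer cells (1-2 × 10^6 cells per assay) on plates coated with goat anti-mouse Ig and anti-HER2 mAb (20 μg/mL), blocked with gelatin/glycine. Lysates bound overnight on ice, then washed. Kinase reaction in 25 mM HEPES pH 7.2, 3 mM MnCl2, 20 mM MgCl2, 0.1% NP-40 and 1 µCi [γ-32P]ATP, 20 min at 25 °C. Products run on 7.5% reducing SDS-PAGE; inhibition calculated from densitometric band densities.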

[3] = Inhibition of epidermal growth factor receptor (EGFR) autophosphorylation; assay type: functional
[4] = as §1; method in brief: as §2
[5] = Inhibition of epidermal growth factor receptor (EGFR)

Tyrosine-protein kinase Lck, sequence (P06239 whole entry): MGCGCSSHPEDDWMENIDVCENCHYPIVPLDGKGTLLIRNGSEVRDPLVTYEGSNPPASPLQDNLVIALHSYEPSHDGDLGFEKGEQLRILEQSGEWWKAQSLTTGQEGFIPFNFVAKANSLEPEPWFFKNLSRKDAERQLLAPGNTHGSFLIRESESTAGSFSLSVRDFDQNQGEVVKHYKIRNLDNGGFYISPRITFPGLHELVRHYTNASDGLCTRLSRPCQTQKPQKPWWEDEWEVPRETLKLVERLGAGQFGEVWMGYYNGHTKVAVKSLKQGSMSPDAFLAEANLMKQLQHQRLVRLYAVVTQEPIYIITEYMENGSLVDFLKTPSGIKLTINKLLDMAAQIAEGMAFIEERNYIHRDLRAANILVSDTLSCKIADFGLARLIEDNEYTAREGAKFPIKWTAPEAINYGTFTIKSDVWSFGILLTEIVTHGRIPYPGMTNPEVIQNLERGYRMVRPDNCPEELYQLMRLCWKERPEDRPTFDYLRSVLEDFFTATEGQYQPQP

O=C(O)c1cc(/C=C/c2cc(O)ccc2O)ccc1O gave an IC50 [1] of 0.06 µM, an IC50 [2] of 0.6 µM and an IC50 [3] of 2 µM.
For O=C(O)c1cc(CCc2ccc(O)c(O)c2)ccc1O, the IC50 [1] was 1 µM, the IC50 [4] was 0.6 µM and the IC50 [5] was 12 µM.
With O=C(O)c1cc(/C=C/c2ccc(O)c(O)c2)ccc1O the IC50 [2] was 0.2 µM and the IC50 [3] was 5 µM.
Work on O=C(O)c1cc(CCc2cc(O)ccc2O)ccc1O yielded an IC50 [1] of 1 µM, an IC50 [2] of 4 µM and an IC50 [3] of 20 µM.
For O=C(O)c1cc(/N=C/c2cc(O)ccc2O)ccc1O, the IC50 [1] was 85 µM, the IC50 [2] was 70 µM and the IC50 [3] was 9 µM.
For O=C(O)c1cc(N(Cc2ccccc2O)Cc2cc(O)ccc2O)ccc1O [LAVENDUSTIN A], the IC50 [1] was 8 µM, the IC50 [2] was 9 µM and the IC50 [3] was 7 µM.
Work on O=C(O)c1cc(NCc2cc(O)ccc2O)ccc1O [LAVENDUSTIN C] yielded an IC50 [1] of 10 µM, an IC50 [2] of 0.9 µM and an IC50 [3] of 4 µM.
